Measured values published in ChEMBL document CHEMBL1128379, “Synthesis, characterization, and antimalarial activity of the glucuronides of the hydroxylated metabolites of arteether” (J Med Chem, 1995).
≈ marks a conversion by molar mass, not a printed value.

What was measured:
[1] = Partition coefficient (logP); type: physicochemical; settings: octanol/water
Outline: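 log P estimated from C-18 HPLC retention index. Retention times taken on thermospray LC/MS, isocratic 50% (v/v) methanol in water with 0.1 M ammonium acetate at 1 mL/min, positive ion, filament on, vaporizer tip 7 °C below take-off temperature, block 184 °C.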

Plasmodium falciparum = test: In vitro antimalarial activity against Plasmodium falciparum FCR3; type: functional, organism-based
Outline: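 P. falciparum FCR-3 kept in candle jars in RPMI 1640 with 10% human serum, sorbitol-synchronized for at least three cycles. Serially diluted compounds plus ring-stage parasitized cells (0.5-1% parasitemia, 5-10% hematocrit), 37 °C for 24 h, then 2 μCi [3H]hypoxanthine added and incubated 24 h more. Cells harvested, scintillation counted, drug-free parasitized controls run alongside.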

Structure (SMILES) | logP ([1]; read-out: logP) | IC50 (Plasmodium falciparum) | logP [1]
CCO[C@H]1O[C@@H]2O[C@@]3(C)CC[C@H]4[C@H](CO[C@H]5O[C@@H](C(=O)O)[C@H](O)[C@@H](O)[C@@H]5O)CC[C@@H]([C@H]1C)[C@@]24OO3 | 1.05 | 6 µg/mL (≈ 11.9 µM) | 
CCO[C@H]1O[C@@H]2O[C@@]3(C)CC[C@H]4[C@H](C)[C@H](O[C@H]5O[C@@H](C(=O)O)[C@H](O)[C@@H](O)[C@@H]5O)C[C@@H]([C@H]1C)[C@@]24OO3 | 0.93 | 6.56 µg/mL (≈ 13 µM) | 
CCO[C@H]1O[C@@H]2O[C@@]3(C)CC[C@H]4[C@H](C)[C@@H](O)C[C@@H]([C@H]1C)[C@@]24OO3 | 1.93 |  | 
C[C@H]1[C@@H](O)O[C@@H]2O[C@@]3(C)CC[C@H]4[C@H](C)CC[C@@H]1[C@@]24OO3 [ARTENIMOL] |  | 0.0107 µg/mL (≈ 0.0376 µM) | 2.45
CCO[C@H]1O[C@@H]2O[C@@]3(C)CC[C@H]4[C@H](C)CC[C@@H]([C@H]1C)[C@@]24OO3 [ARTEMOTIL] | 3.89 | 0.0013 µg/mL (≈ 0.00416 µM) | 
CCO[C@H]1O[C@@H]2O[C@@]3(C)CC[C@H]4[C@H](C)[C@H](O)C[C@@H]([C@H]1C)[C@@]24OO3 | 2.14 |  | 
C[C@H]1[C@H](O[C@@H]2O[C@H](C(=O)O)C(O)[C@H](O)C2O)O[C@@H]2O[C@H]3CC[C@H]4[C@H](C)CC[C@@H]1[C@@]24OO3 (stereo partly drawn) | 1.08 | 6 µg/mL (≈ 13.4 µM) | 
CCO[C@H]1O[C@@H]2O[C@@]3(C)CC[C@H]4[C@H](CO)CC[C@@H]([C@H]1C)[C@@]24OO3 | 2.08 |  | 
CCO[C@H]1O[C@@H]2O[C@@]3(C)CC[C@H]4[C@H](C)[C@@H](O[C@H]5O[C@@H](C(=O)O)[C@H](O)[C@@H](O)[C@@H]5O)C[C@@H]([C@H]1C)[C@@]24OO3 | 0.61 | 0.0893 µg/mL (≈ 0.177 µM) | 
C[C@H]1[C@@H](O[C@@H]2O[C@H](C(=O)O)C(O)[C@H](O)C2O)O[C@@H]2O[C@H]3CC[C@H]4[C@H](C)CC[C@@H]1[C@@]24OO3 (stereo partly drawn) | 1.8 | 0.255 µg/mL (≈ 0.571 µM) | 
CCO[C@H]1O[C@@H]2O[C@@]3(C)C[C@H](O)[C@H]4[C@H](C)CC[C@@H]([C@H]1C)[C@@]24OO3 | 2.7 |  | 
